Measured values from publication PMC6422681 (Science signaling, 2018).
Where a name gives a salt, the structure may show the parent alone.

Legend:
[1] = molecular target: T1, CXCR4 (Homo sapiens, UniProt P61073); experiment: CXCR4 phosphorylation assay; type: cell-based; details: Jurkat cells, 1 μM AMD3100 or 10 μM X4-2-6 for 30 min, then 30 nM CXCL12 for 30 min
[2] = molecular target: T1, CXCR4; experiment: Flow cytometry of CXCR4 cell surface expression on Jurkat cells; type: cell-based
[3] = molecular target: T1, CXCR4; details: Jurkat cells, 72 hours, fig. S1
[4] = molecular target: T1, CXCR4; experiment: Flow cytometry of CXCL12-stimulated CXCR4 endocytosis in Jurkat cells; type: cell-based; details: 30 nM CXCL12, antagonist 30 min before
How it was run: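 Jurkat cells (1×10^5), serum-starved 6 hours, got vehicle or antagonist 30 min before 30 nM CXCL12. At set times, washed three times in ice-cold PBS/1% BSA, stained 20 min with PE-anti-CXCR4 (4G10 or 12G5) or isotype controls, and fixed in 4% paraformaldehyde. Surface CXCR4 read by flow cytometry against CXCL12 alone. Means ± SD; three experiments in triplicate.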

[5] = tested on: CXCR4; experiment: PRESTO-Tango assay of BA2 recruitment to CXCR4; type: cell-based; details: HTLA cells, increasing CXCL12 with 1 μM AMD3100 or 10 μM X4-2-6, 1 hour, 37°C
How it was run: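 HTLA cells were lipofected with Tango plasmids. After one day they were plated on poly-L-lysine-coated wells and allowed to attach 4 h before treatment with CXCL12 plus vehicle or test compound. Read-out was luminescence after adding a 1:5 mix of Bright-Glo with HBSS/20 mM Hepes and incubating at room temperature.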

[6] = molecular target: T1, CXCR4; experiment: Transwell chemotaxis of Jurkat cells toward CXCL12; type: cell-based; details: Jurkat cells treated 1 hour with 80 μM dynasore, 30 nM CXCL12
[7] = molecular target: T1, CXCR4; experiment: cAMP concentration by ELISA in Jurkat cells; type: cell-based; details: 100 μM forskolin, 30 nM CXCL12
How it was run: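 Jurkat cells (5×10^6), serum-starved 6 hours in RPMI 1640 with penicillin-streptomycin and L-glutamine. Steps: 100 μM forskolin or vehicle 30 min; then vehicle or antagonists 30 min; then 30 nM CXCL12 30 min. cAMP measured in lysates by direct ELISA; relative change calculated. Means ± SD of three independent experiments, six replicates per condition.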

[8] = tested on: ERK1/2; experiment: ERK1/2 phosphorylation assay; type: cell-based, human; details: Jurkat cells, 30 nM CXCL12, time points up to 30 min
[9] = tested on: Gαi; experiment: GTP loading of Gαi; type: cell-based, human; details: Jurkat cells

T1 sequence (P61073 whole entry): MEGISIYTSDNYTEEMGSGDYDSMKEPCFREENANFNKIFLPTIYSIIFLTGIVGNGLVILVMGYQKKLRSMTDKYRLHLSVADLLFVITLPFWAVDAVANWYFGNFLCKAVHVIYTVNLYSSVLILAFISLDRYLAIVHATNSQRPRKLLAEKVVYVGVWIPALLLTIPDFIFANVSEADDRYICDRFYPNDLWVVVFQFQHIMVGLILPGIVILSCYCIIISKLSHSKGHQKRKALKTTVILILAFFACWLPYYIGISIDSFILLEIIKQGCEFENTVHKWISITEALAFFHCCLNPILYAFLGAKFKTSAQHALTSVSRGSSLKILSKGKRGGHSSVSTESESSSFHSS

SMILES | phosphorylation of Ser324/325 or Ser339 in the C terminus of CXCR4 [1] | CXCR4 cell surface expression after prolonged exposure ([2]; 72 hours, compared to vehicle-treated cells) | total CXCR4 protein amount [3] | CXCL12-mediated CXCR4 internalization (endocytosis) [4] | increase of CXCL12 EC50 for BA2 recruitment [5] | potency of AMD3100 to inhibit chemotaxis after dynasore treatment [6] | cAMP amounts in forskolin and CXCL12 treated cells [7] | pERK1/2 (Thr202/Tyr204) generation after CXCL12 [8] | amount of Gαi-GTP in CXCL12-treated cells [9] | CXCR4 cell surface expression after dynasore ([2]; 80 μM dynasore for 1 hour, antibody clone 4G10)
c1cc(CN2CCCNCCNCCCNCC2)ccc1CN1CCCNCCNCCCNCC1 [AMD3100, AMD3100 octahydrochloride hydrate] | inhibited this posttranslational modification | increased cell surface CXCR4 expression | increased the total CXCR4 protein amount | inhibited CXCL12-mediated receptor internalization | more than 3500 fold | reduced potency | returned cAMP amounts to those observed in cells treated with forskolin alone | inhibited both early and late peaks in pERK1/2 generation | reduced the amount of Gαi-GTP | 
Nn1cnc2scc(-c3ccc(Cc4ccccc4)cc3)c2c1=O [barbadin] |  |  |  |  |  |  |  | increased the early and late peaks in pERK1/2 abundance |  | 
O=C(N/N=C/c1ccc(O)c(O)c1)c1cc2ccccc2cc1O [dynasore] |  |  |  |  |  |  |  |  |  | increased CXCR4 cell surface expression
